High-throughput results: PubChem BioAssay, Johns Hopkins Ion Channel Center
MrgX1 antag – antagonists of human MrgX1 receptor. MRGX1-HEK293 calcium flux, Fluo-4, BAM8-22 antagonism; hits give low values. B-score at 10 µM. 310,000 compounds, 1.3% hits. AID 588676;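 active means calcium-response B-score plate-corrected more than 3 library SD below zero, starting fluorescence within 5 deviations, no agonist response on first addition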;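 further: peak minus trough fluorescence over baseline after final BAM8-22 challenge near maximal dose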
Target sequence (Q96LB2 whole entry, looked up): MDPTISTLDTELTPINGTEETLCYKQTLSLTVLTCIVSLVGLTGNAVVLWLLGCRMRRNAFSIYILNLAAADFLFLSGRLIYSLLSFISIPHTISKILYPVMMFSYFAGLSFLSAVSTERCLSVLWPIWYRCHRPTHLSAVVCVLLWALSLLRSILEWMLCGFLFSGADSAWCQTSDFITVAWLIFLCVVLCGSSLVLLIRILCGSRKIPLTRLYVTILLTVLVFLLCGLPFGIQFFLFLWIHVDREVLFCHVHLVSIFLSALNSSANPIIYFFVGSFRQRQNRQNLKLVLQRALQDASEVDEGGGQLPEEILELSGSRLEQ
RGS4 block – human RGS4 inhibition | HEK293 M3R/RGS4 inducible, Fluo-4 calcium flux; hits give high values; triggered by carbachol at its EC20 | B-score at 10 µM | 310,000 compounds, 0.45% hits | P49798;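 active means B-score, a plate-corrected calcium signal, over three deviations above library mean, with baseline fluorescence within five deviations of library mean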;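 further: RGS4 expression induced by doxycycline in cells with stable M3 receptor; B-score is computed from the integrated fluorescence ratio over baseline after carbachol; higher B-score means a larger calcium signal and so more RGS4 inhibition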
Target sequence (P49798 whole entry, looked up): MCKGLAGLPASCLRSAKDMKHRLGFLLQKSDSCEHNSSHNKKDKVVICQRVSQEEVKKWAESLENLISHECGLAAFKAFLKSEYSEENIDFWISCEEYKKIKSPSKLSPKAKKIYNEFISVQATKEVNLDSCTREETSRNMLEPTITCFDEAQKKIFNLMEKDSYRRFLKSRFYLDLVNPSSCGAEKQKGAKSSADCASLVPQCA
MrgX1 ag – activates human MrgX1 receptor signaling; 310,000 compounds, 0.44% hits; Q96LB2; MrgX1-HEK293 cells, Fluo-4 calcium fluorescence, agonist mode; hits give high values; B-score at 10 µM; AID 588627;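 active means calcium response B-score plate-corrected fluorescence ratio at least 3 library SD, with starting fluorescence B-score inside 5 SD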
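Assay system: MrgX1-expressing HEK293 cells / Amount: fifteen thousand cells per well / Doses: test compound in the initial addition of three / Timing: cells plated overnight, dye loaded 0.5 h 37 °C, 0.5 h room temperature / Technique: kinetic calcium dye fluorescence, Fluo-4 NW / Control set: positive and negative controls per plate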
MrgX1 allo act – human MrgX1 positive allosteric modulation, primary screen; 310,000 compounds, 0.63% hits; Q96LB2; MrgX1-HEK293, Fluo-4 calcium flux, FDSS; hits give high values; B-score at 10 µM;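 active means plate-corrected calcium response at least 3 library SD above typical, normal starting fluorescence, not activating the receptor alone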;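 further: compound read alongside a low EC10 to EC30 dose of BAM8-22 agonist; peak minus trough fluorescence over baseline measured at the second addition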
RGS4 pot – potentiators or activators of RGS4 | AID 463111 | 310,000 compounds, 0.92% hits | B-score at 10 µM | HEK293 M3R/inducible RGS4, carbachol calcium flux Fluo4; hits give low values;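 active means B-score of the integrated calcium signal more than 4 SD below the library mean, with starting fluorescence not abnormally high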;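 further: negative B-score means reduced calcium response which marks RGS4 activation or potentiation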
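Assay system: HEK293 FlpIn-TREx cells, stable M3R, doxycycline-inducible RGS4 / Probe or stimulus: carbachol, ECmax concentration / Times: overnight RGS4 induction, 30 min dye load 37 °C, 20 min compound RT / Signal: kinetic calcium fluorescence imaging with Fluo4-AM dye, 2 µM / Measure: Agonist-evoked peak-minus-minimum fluorescence over baseline, integrated ratio, B score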
Active calls of the source: *; i = inactive; x = no result given. Shown are actives, neighbours in structure and some others; about 3.5% of the full set was active somewhere.

SMILES	MrgX1 antag	RGS4 block	MrgX1 ag	MrgX1 allo act	RGS4 pot
CC12CCC(=O)N1C(C(=O)NCc1ccc(Cl)cc1Cl)CS2 (stereo not drawn)	i	i	i	i	i
N#CC1=C(N)n2c(s/c(=C\c3cccs3)c2=O)=C(C#N)C1c1cccs1 (stereo not drawn)	-7.4*	i	i	i	i
CN(C(=O)CCc1nnc(CCCCc2ccccc2)o1)C1CC(C)(C)NC(C)(C)C1	-5.8*	i	i	i	i
CCOc1cccc(CN2CCCC(C(=O)Nc3cccc(-n4cccn4)c3)C2)c1 (stereo not drawn)	i	i	i	i	i
CCOc1ccc(NC(=O)CN(C)C(=O)c2ccccc2SCc2c(C)noc2C)cc1OCC	i	i	i	i	i
CCOC(=O)c1c(CSc2ccc(CC)cc2)oc2ccc(O)c(CN(C)C)c12	-5.9*	i	i	i	i
CCOc1ccc(N=c2scc(-c3ccccc3)n2CCO)cc1	i	i	i	i	i
COc1ccc(NC(=O)CN(C)C(=O)c2cccc3ccccc23)cc1	i	i	i	i	i
COc1ccc(CC(=O)NCC2CCCN(Cc3ccccc3Cl)C2)cc1 (stereo not drawn)	i	i	i	i	i
Cc1ccc(/C=C2/Sc3ccccc3N(CC(=O)NCC3CCCO3)C2=O)cc1 (stereo not drawn)	i	i	i	i	-7.4*
Cc1ccc[n+](CC(=O)c2cc3ccccc3oc2=O)c1	i	i	i	i	-9.9*
NNC(=O)c1ccc(CSc2cccc3cccnc23)cc1	-4.6*	i	i	i	i
CC1S/C(=N/N=C/c2ccco2)N(Cc2ccccc2)C1=O (stereo not drawn)	i	i	i	8*	i
C[N+]1(CC#CC(O)(c2ccccc2)c2ccccc2)CCCC1	i	i	i	i	-8.4*
CC(C)(C)CC(=O)Nc1ccc(-c2cn3cccnc3n2)cc1	i	i	i	i	i
Cc1cc(SCC(=O)c2ccc3c(c2)OCO3)nc2ccccc12	i	i	i	i	i
CCCNC(=O)Cn1c(=O)/c(=C\c2ccc(-c3ccc([N+](=O)[O-])cc3)o2)s/c1=C\C(=O)C(C)(C)C	-9.5*	i	i	i	i
CCCCC(=O)N(c1ccc(C(=O)O)cc1)c1nc(-c2ccc(Cl)cc2)c(CC)s1	i	i	i	i	-7.4*
COc1cc(/C=C2\SC(=S)N(NC(=O)c3ccccc3O)C2=O)ccc1O	i	i	40*	i	i
COC(C/C=C\[C@H](O)[C@H](C)OCc1ccccc1)OC	-5.4*	i	i	i	i
Cc1ccc(C)c(-n2c3nc(=O)[nH]c(=O)c-3cc3cc([N+](=O)[O-])ccc32)c1	i	x	34*	i	x
COCCCn1c(=O)c2sccc2n2c(CCCC(=O)N(C)Cc3ccco3)nnc12	i	i	i	i	i
N#C/C(=C\c1ccccc1)C(=O)N(c1ccccn1)C1CCCCC1	i	i	33*	i	i
COc1ccc2nc(N3C(=O)/C(=C/c4ccccc4)NC3=S)sc2c1	i	i	i	6.8*	i
Cc1cc(NS(=O)(=O)c2ccc(NC(=O)c3cc(-c4ccccc4Cl)nc4ccccc34)cc2)no1	i	i	34*	i	i
SMILES	MrgX1 antag	RGS4 block	MrgX1 ag	MrgX1 allo act	RGS4 pot
c1cc2c3c(cccc3c1)C(N1CCOCC1)=N2	i	i	i	i	i
Cc1cc(C)c(C#N)c(SCc2c(F)cccc2[N+](=O)[O-])n1	-5.7*	i	i	i	i
CCCC1=NN2C(=N)/C(=C\c3ccc(SCc4ccco4)o3)C(=O)N=C2S1	i	i	31*	i	i
Cc1cnc(C(=O)OCC(=O)Nc2cc(-c3ccccc3)nn2-c2ccccc2)cn1	i	i	i	i	i
CCOc1ccc(CN(C(=O)c2cccs2)C2CCS(=O)(=O)C2)cc1 (stereo not drawn)	i	i	i	i	i
Cc1ccc(C(C)NC(=O)Cc2cccs2)cc1C (stereo not drawn)	i	i	i	i	i
COc1ccc(N2CC(O)(c3ccc(OC(F)F)cc3)[N+]3=C2CCCC3)cc1 (stereo not drawn)	i	i	i	i	-8.3*
Cc1ccc(C(C)C)c(OCc2nn(CC(=O)c3ccc(Cl)cc3)c3[n+]2CCCCC3)c1	i	i	i	i	-7.4*
COc1ccc(N2C(=O)CC(Sc3nc4ccccc4s3)C2=O)cc1 (stereo not drawn)	i	i	i	i	i
CON(C)S(=O)(=O)c1cccc(C(=O)Oc2ccc(N(C)S(=O)(=O)c3ccccc3)cc2)c1	i	i	i	i	i
Cc1onc(-c2ccccc2)c1C(=O)NC(=S)NNC(=O)c1ccco1	i	i	60*	i	i
Cc1nn(-c2ccccc2)c(N2CCCC2)c1/C=N/NC(=O)c1ccccc1O	-7.2*	i	i	i	i
Cc1onc(-c2ccccc2)c1C(=O)NC(=S)NNC(=O)c1ccncc1	i	i	i	i	i
CN(C(=O)c1ccc(N2CCCCC2)c([N+](=O)[O-])c1)C1(C)CCS(=O)(=O)C1 (stereo not drawn)	i	i	i	i	i
OC(C#CCCN1CCCCC1)(c1ccccc1)c1ccccc1	i	i	i	i	i
Cc1ccc(-c2nnc(N3CCCCC3)c3ccccc23)cc1	i	i	i	i	i
CCC(C)N(C(=O)COc1ccccc1C(=O)NCc1ccccc1)C1CCS(=O)(=O)C1 (stereo not drawn)	-6.2*	i	i	i	i
C=CCN(CC=C)C(=S)NC(=O)/C=C/c1ccc(OC)cc1	i	i	i	8.9*	i
